Source: PubChem BioAssay
FXIa inh = blocks human coagulation factor XIa protease activity | P03951 | purified FXIa, Boc-Glu-Ala-Arg-AMC fluorogenic substrate | inhibition, % at 5 µM | 220,000 compounds, 0.14% hits;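 active means inhibition of at least 40%; inactive means inhibition below 40%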;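 further: fluorescence of freed AMC excited at 355 nm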
Target sequence (P03951 19-387 limits assumed): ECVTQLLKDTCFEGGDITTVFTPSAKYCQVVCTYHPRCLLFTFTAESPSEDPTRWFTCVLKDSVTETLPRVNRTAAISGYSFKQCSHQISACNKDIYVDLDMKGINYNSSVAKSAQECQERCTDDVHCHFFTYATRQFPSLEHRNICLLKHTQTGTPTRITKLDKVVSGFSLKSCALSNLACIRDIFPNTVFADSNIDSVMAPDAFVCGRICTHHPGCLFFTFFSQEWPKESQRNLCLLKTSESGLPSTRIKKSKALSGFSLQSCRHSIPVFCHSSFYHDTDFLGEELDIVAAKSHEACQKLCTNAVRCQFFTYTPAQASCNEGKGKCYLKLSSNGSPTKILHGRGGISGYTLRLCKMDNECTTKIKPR
Target sequence (P03951 388-625 limits assumed): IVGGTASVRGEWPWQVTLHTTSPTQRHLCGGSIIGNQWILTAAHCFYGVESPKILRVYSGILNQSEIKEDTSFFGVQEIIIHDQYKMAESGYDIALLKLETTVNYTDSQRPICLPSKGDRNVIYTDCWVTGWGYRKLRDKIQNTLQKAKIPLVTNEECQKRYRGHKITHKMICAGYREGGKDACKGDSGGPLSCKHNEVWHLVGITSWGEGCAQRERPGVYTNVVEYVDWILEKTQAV
FXIIa inh = blocks human coagulation factor XIIa protease activity. P00748. purified FXIIa, Boc-QGR-AMC fluorogenic substrate, 2 h. inhibition, % at 5 µM. 220,000 compounds, 0.3% hits; in the data active means inhibition above about 40%
KLK5 inh = inhibitors of human kallikrein 5. Q9Y337. recombinant hK5, fluorogenic AMC substrate cleavage. inhibition, % at 5 µM. 210,000 compounds, 0.59% hits. AID 873;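 active means inhibition of 40% or more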
Thrombin inh = thrombin (human) inhibition. alpha-thrombin, Boc-VPR-AMC fluorogenic substrate cleavage. inhibition, % at 5 µM. 220,000 compounds, 0.26% hits. AID 1046;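 active means inhibition at or above 40%; inactive means inhibition below 40%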
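Material: human alpha-thrombin protein. Incubation: reaction at ambient temperature. Technique: fluorescence of released AMC, ex 355 nm, em 460 nm. Control set: no-compound enzyme wells and no-enzyme blanks. Also added: Boc-VPR-AMC substrate, 15 µM final. Buffer or medium: pH 7.5 Tris (50 mM) with NaCl 150 mM, Tween 20 0.05%.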
TbHK1 inh = blocks Trypanosoma brucei hexokinase 1 activity; recombinant TbHK1, G6PDH-coupled NADH A340; inhibition, % at 10 µM; 220,000 compounds, 0.11% hits;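 active means inhibition of 50% or more in the single-dose primary screen; inactive means inhibition below 50%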
Hits are given with their value; i = inactive; nt = no result given. Rows were chosen to be rich in hits. Some 1.1% of all compounds tested hit in one or more screens of this group.

SMILES	FXIa inh	FXIIa inh	KLK5 inh	Thrombin inh	TbHK1 inh
Cc1cc2c(C)nc(N/N=C/c3ccc([N+](=O)[O-])cc3)nc2o1	i	i	50	i	i
Clc1ccccc1-c1nc(-c2cccnc2)no1	i	i	57	i	i
Cc1n[nH]c(C)c1CCC(=O)N/N=C/c1c[nH]c2ccccc12	48	i	58	i	i
CCN1CCN(C(=O)Nc2ccccc2OC)CC1	i	i	83	i	i
CC(=O)Cc1nsc(NC(=O)c2ccc(-c3cccc(C(F)(F)F)c3)o2)n1	i	i	i	i	i
Cc1ccc(/C=N/NC(=O)c2cccc([N+](=O)[O-])c2)o1	i	i	41	i	i
COc1ccc(C(=O)Nc2ccc(Cl)cc2C(=O)NCc2ccco2)cc1OC	i	i	i	i	i
CCn1c(SCC(N)=O)nnc1C(C)C	i	i	i	97	i
CC(=O)n1nc(-c2ccc(Cl)cc2)nc1NCc1ccco1	i	i	i	47	i
CCOc1ccc(N(CC(=O)Nc2ccccc2C)S(=O)(=O)c2c(C)[nH]c(=O)[nH]c2=O)cc1	i	i	i	i	i
CCOC(=O)c1nc(C)c(C(C)=O)s1	i	i	i	i	i
Cc1cc(C)nc(Nc2n[nH]c(-c3ccccc3Br)n2)n1	i	i	i	i	i
C=CCN(CC=C)CCCOc1ccc(Br)cc1Cl	i	i	i	i	i
CCOc1ccc(N2C(=O)CS/C2=N/NC(=O)COc2ccc3ccccc3c2)cc1	i	i	i	i	i
CC1CCN(C(=O)CNC(=O)c2cccc(OC(F)F)c2)CC1	i	i	i	i	i
Cc1cc(C)cc(OCC(=O)Nc2ccc(N3CCCC3)cc2)c1	i	45	i	i	i
N#Cc1ccccc1Sc1ccccc1C(=O)OCC(N)=O	i	i	i	i	i
CCN(CC)C(C)C#CCC(c1ccccc1)c1ccccc1 (centres undefined)	i	i	i	i	i
Nc1nc(Cl)cc(Sc2ccc(F)cc2)n1	i	i	i	i	i
O=C(NCc1ccccc1)c1nc(-c2cccs2)no1	i	i	i	44	i
CCN(CC)S(=O)(=O)c1ccc(N2CCOCC2)c(NS(=O)(=O)c2ccc(C)c(C)c2)c1	i	i	i	i	i
Cc1cc(NC(=O)CSc2ccc(-c3ccc(F)cc3)nn2)no1	i	i	i	i	i
O=C(NCc1ccncc1)c1ccc(Br)o1	i	41	i	i	i
CC(C)(C)C(O)CN1CCCC1 (centres undefined)	i	i	i	i	i
Cc1ccc(C)c(S(=O)(=O)ON2C(=O)c3ccccc3C2=O)c1	62	77	i	48	i
SMILES	FXIa inh	FXIIa inh	KLK5 inh	Thrombin inh	TbHK1 inh
CCOc1ccccc1NC(=O)Nc1ccc(Br)cc1C	i	i	nt	i	i
CN1CCN(c2ccc(CNS(=O)(=O)Cc3ccc(Cl)cc3)cc2)CC1	i	61	i	i	i
CC(C)[C@H](NC(=O)[C@H](CCCN=C(N)N)NC(=O)NC(Cc1ccccc1)C(=O)O)C(=O)NC(C=O)CCCN=C(N)N (some centres undefined)	43	47	i	i	i
CC(C)(C)c1ccc(C(=O)Cn2nc(C(=O)O)c3ccccc3c2=O)cc1	i	i	44	i	i
C(=N\c1ncnc2sccc12)/NOCc1ccccc1	i	i	i	i	i
CCn1c(C)nc2cc(C(=O)NNC(=S)Nc3ccc(C)cc3)ccc21	i	51	i	43	i
O=C(NCCOC(=O)C1COc2ccccc2O1)C1COc2ccccc2O1 (centres undefined)	i	i	46	i	i
Cc1ccc(S(=O)(=O)c2nc(-c3cccs3)oc2NCCCN(C)C)cc1	i	i	i	i	i
CCCn1c(/N=C/c2ccc3c(c2)OCO3)nc2ccccc21	i	i	43	i	i
COC(=O)c1cc2occc2n1CC(=O)Nc1cc(OC)cc(OC)c1	i	i	62	i	i
O=c1c2c3c(sc2nc2n1CCCCC2)C(O)CCC3 (centres undefined)	i	i	i	i	i
Cc1ccc(OCC(=O)Nc2ccc(N3CCCC3)cc2)cc1C	i	i	i	i	i
